Experimental data published in ChEMBL document CHEMBL4028848, “Discovery of N-{4-[5-(4-Fluorophenyl)-3-methyl-2-methylsulfanyl-3H-imidazol-4-yl]-pyridin-2-yl}-acetamide (CBS-3595), a Dual p38α MAPK/PDE-4 Inhibitor with Activity against TNFα-Related Diseases” (J Med Chem, 2017).
pIC50: −log10 of the molar value. Active and inactive are the calls of the source. No cut-off for these calls is given here.

Key:
[1] = Half life in fed human at 10 mg, po administered as single dose; type: ADME, organism-based; details: in vivo
Method in brief: (§1)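 Oral single-dose PK; plasma concentrations of parent and metabolite measured. Dogs: blood sampled 0.25 to 24 h after dosing. Humans: healthy subjects, placebo-controlled single-blind randomized consecutive dosing, plasma sampled predose and 0.25–36 h post dose. 10 mg also given fasting and fed in crossover. Parameters derived from individual concentration–time profiles.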

[2] = target: 3',5'-cyclic-AMP phosphodiesterase 4A (Homo sapiens, UniProt P27815); experiment: Inhibition of human PDE4A4 expressed in sf9 cells
3',5'-cyclic-AMP phosphodiesterase 4A, sequence (P27815 whole entry): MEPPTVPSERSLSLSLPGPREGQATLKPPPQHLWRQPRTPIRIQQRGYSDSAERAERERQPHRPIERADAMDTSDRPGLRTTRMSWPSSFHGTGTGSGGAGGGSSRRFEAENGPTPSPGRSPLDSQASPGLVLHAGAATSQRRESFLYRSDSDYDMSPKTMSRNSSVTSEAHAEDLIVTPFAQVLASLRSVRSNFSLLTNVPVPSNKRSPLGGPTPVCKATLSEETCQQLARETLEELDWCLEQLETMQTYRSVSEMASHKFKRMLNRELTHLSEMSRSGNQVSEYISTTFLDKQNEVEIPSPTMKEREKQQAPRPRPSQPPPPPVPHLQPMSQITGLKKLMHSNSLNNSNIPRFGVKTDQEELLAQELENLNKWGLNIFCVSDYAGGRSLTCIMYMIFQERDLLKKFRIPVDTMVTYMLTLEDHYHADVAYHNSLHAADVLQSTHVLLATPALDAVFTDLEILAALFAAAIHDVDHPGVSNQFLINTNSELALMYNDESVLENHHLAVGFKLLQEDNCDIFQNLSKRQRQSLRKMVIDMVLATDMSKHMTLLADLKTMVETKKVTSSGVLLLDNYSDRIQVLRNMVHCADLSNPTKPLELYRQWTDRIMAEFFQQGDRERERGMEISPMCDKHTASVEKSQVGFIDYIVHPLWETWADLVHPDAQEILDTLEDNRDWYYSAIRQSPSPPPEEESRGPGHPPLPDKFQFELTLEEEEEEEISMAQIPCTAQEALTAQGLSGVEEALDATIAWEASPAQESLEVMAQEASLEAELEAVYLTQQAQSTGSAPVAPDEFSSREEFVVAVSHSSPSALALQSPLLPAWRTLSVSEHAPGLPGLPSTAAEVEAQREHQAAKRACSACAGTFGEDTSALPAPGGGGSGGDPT

[3] = Inhibition of PDE4 in human U937 cells assessed as [3H]cAMP hydrolysis; type: cell-based
[4] = AUC (0 to t) in human at 20 mg, po administered as single dose; type: ADME, organism-based; details: in vivo
Method in brief: (§2)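 Placebo-controlled, single-blind, randomized, consecutive-dosing study in healthy subjects given single oral doses, with 10 mg also given fasting and fed in a crossover. Plasma parent and active metabolite were measured predose and from 0.25 to 36 h post dose. PK parameters were derived from individual concentration–time profiles and reported as means.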

[5] = Tmax in human at 20 mg, po administered as single dose; type: ADME, organism-based; details: in vivo
Method in brief: (§3)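 Healthy subjects received single oral doses of 10, 20, 30 or 50 mg in a placebo-controlled, single-blind, randomized consecutive-dose study; 10 mg was also given fasting vs fed in a crossover. Plasma drug was sampled pre-dose and from 0.25 to 36 h post-dose. Mean Tmax was taken from individual concentration–time profiles.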

[6] = AUC (0 to t) in human at 50 mg, po administered as single dose; type: ADME, organism-based; details: in vivo; method in brief: as §2
[7] = target: Mitogen-activated protein kinase 14 (Homo sapiens, UniProt Q16539); experiment: Inhibition of P38 MAPKalpha in LPS-stimulated human whole blood assessed as decrease in TNFalpha level
Mitogen-activated protein kinase 14, sequence (Q16539 whole entry): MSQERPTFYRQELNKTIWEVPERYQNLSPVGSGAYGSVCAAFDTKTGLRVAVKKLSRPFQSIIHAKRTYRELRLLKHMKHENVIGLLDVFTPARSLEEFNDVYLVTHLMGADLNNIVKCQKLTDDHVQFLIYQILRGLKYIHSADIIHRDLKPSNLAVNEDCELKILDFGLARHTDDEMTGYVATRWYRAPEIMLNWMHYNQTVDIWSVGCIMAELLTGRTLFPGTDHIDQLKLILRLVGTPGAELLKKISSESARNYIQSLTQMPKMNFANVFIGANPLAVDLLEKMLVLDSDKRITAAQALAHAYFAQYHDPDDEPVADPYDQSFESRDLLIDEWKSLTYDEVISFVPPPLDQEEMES

[8] = Tmax in fasting human at 10 mg, po administered as single dose; type: ADME, organism-based; details: in vivo; method in brief: as §3
[9] = AUC (0 to infinity) in human at 50 mg, po administered as single dose; type: ADME, organism-based; design: dose 50 mg, time infinity, route oral; details: in vivo; method in brief: as §2
[10] = Half life in human at 30 mg, po administered as single dose; type: ADME, organism-based; details: in vivo; method in brief: as §1
[11] = AUC (0 to infinity) in fasting human at 10 mg, po administered as single dose; type: ADME, organism-based; design: dose 10 mg, time infinity, route oral; details: in vivo; method in brief: as §2
[12] = target: 3',5'-cyclic-AMP phosphodiesterase 4B (Homo sapiens, UniProt Q07343); experiment: Inhibition of human PDE4B1 expressed in sf9 cells
3',5'-cyclic-AMP phosphodiesterase 4B, sequence (Q07343 whole entry): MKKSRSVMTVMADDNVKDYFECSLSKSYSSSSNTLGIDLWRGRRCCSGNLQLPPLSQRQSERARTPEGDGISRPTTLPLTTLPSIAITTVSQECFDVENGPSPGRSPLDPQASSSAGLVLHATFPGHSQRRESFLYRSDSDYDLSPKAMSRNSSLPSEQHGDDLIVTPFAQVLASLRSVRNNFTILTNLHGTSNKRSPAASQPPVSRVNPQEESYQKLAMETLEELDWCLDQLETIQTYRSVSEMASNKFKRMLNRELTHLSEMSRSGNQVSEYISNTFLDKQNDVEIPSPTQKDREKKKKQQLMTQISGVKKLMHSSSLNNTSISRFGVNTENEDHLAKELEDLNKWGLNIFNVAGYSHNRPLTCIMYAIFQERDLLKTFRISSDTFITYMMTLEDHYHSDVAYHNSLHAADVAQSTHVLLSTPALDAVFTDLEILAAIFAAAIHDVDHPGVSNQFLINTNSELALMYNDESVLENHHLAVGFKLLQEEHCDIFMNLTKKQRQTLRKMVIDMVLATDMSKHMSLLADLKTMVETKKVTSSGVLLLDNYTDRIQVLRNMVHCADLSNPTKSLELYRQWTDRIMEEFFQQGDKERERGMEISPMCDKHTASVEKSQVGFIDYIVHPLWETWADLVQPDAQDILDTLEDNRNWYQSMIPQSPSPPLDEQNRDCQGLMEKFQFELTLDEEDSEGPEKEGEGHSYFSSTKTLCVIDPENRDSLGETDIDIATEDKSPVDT

[13] = target: cGMP-specific 3',5'-cyclic phosphodiesterase (Homo sapiens) (UniProt O76074); experiment: Inhibition of PDE5 in human U937 cells assessed as [3H]cAMP hydrolysis at 10 uM; type: cell-based
[14] = Half life in human at 10 mg, po administered as single dose; type: ADME, organism-based; details: in vivo; method in brief: as §1
[15] = Tmax in human at 50 mg, po administered as single dose; type: ADME, organism-based; details: in vivo; method in brief: as §3
[16] = AUC (0 to infinity) in human at 20 mg, po administered as single dose; type: ADME, organism-based; design: dose 20 mg, time infinity, route oral; details: in vivo; method in brief: as §2
[17] = Half life in fasting human at 10 mg, po administered as single dose; type: ADME, organism-based; details: in vivo; method in brief: as §1
[18] = Cmax in human at 10 mg, po administered as single dose; type: ADME, organism-based; design: dose 10 mg, route oral; details: in vivo; method in brief: as §1
[19] = tested on: Homo sapiens; experiment: Toxicity in human assessed as effect on CNS at 50 mg, po administered as single dose; type: organism-based; details: in vivo
Method in brief: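 Single oral 50 mg dose given to healthy subjects in a placebo-controlled, single-blind, randomized FIH study. Adverse events, vital signs and physical findings were recorded, including CNS effects.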

[20] = Fraction unbound in human plasma; type: ADME, cell-free
Method in brief: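 Plasma protein binding measured in human, Sprague–Dawley rat and Cynomolgus monkey plasma at 1, 10 and 30 μM compound. Reported as unbound fraction (%).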

[21] = target: Mitogen-activated protein kinase 13 (Homo sapiens) (UniProt O15264); experiment: Inhibition of p38MAPK delta (unknown origin) at 10 uM relative to control
Mitogen-activated protein kinase 13 (Homo sapiens), sequence (O15264 whole entry): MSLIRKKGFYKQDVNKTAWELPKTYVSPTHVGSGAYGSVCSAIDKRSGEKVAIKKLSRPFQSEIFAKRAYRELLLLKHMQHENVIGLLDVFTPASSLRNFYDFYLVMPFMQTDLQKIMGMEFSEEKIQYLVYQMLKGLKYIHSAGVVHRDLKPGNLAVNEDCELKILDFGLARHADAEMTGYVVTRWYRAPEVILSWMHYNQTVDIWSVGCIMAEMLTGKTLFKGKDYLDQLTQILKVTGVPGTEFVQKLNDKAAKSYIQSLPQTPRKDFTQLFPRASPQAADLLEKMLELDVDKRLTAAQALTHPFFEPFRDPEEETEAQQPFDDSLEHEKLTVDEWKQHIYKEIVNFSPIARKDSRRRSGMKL

[22] = Tmax in fed human at 10 mg, po administered as single dose; type: ADME, organism-based; details: in vivo; method in brief: as §3
[23] = Half life in human at 50 mg, po administered as single dose; type: ADME, organism-based; details: in vivo; method in brief: as §1
[24] = Cmax in fed human at 10 mg, po administered as single dose; type: ADME, organism-based; design: dose 10 mg, route oral; details: in vivo; method in brief: as §2
[25] = AUC (0 to t) in human at 30 mg, po administered as single dose; type: ADME, organism-based; details: in vivo; method in brief: as §2
[26] = target: Mitogen-activated protein kinase 9 (Homo sapiens) (UniProt P45984); experiment: Inhibition of JNK2alpha2 (unknown origin) at 10 uM relative to control
Mitogen-activated protein kinase 9 (Homo sapiens), sequence (P45984 whole entry, looked up): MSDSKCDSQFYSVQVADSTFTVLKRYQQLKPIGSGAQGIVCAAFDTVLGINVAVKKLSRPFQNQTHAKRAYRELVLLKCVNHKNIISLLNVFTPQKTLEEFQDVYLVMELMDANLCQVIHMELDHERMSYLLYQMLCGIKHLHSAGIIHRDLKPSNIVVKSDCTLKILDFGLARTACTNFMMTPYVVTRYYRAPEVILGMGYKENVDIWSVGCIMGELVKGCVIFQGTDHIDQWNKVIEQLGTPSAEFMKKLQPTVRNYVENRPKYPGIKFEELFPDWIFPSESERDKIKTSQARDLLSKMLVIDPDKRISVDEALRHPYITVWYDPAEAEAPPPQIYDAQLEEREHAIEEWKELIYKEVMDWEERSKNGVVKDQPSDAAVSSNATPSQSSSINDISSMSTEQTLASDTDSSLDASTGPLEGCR

[27] = Cmax in human at 50 mg, po administered as single dose; type: ADME, organism-based; design: dose 50 mg, route oral; details: in vivo
[28] = species: Homo sapiens; experiment: Inhibition of PDE3 in human U937 cells assessed as [3H]cAMP hydrolysis at 10 uM; type: cell-based
[29] = Tmax in human at 30 mg, po administered as single dose; type: ADME, organism-based; details: in vivo; method in brief: as §3
[30] = AUC (0 to infinity) in human at 30 mg, po administered as single dose; type: ADME, organism-based; design: dose 30 mg, time infinity, route oral; details: in vivo; method in brief: as §2
[31] = Cmax in human at 20 mg, po administered as single dose; type: ADME, organism-based; design: dose 20 mg, route oral; details: in vivo; method in brief: as §1
[32] = AUC (0 to t) in fasting human at 10 mg, po administered as single dose; type: ADME, organism-based; details: in vivo; method in brief: as §2
[33] = target: RAF proto-oncogene serine/threonine-protein kinase (Homo sapiens) (UniProt P04049); experiment: Inhibition of c-RAF (unknown origin) at 10 uM relative to control
RAF proto-oncogene serine/threonine-protein kinase (Homo sapiens), sequence (P04049 whole entry): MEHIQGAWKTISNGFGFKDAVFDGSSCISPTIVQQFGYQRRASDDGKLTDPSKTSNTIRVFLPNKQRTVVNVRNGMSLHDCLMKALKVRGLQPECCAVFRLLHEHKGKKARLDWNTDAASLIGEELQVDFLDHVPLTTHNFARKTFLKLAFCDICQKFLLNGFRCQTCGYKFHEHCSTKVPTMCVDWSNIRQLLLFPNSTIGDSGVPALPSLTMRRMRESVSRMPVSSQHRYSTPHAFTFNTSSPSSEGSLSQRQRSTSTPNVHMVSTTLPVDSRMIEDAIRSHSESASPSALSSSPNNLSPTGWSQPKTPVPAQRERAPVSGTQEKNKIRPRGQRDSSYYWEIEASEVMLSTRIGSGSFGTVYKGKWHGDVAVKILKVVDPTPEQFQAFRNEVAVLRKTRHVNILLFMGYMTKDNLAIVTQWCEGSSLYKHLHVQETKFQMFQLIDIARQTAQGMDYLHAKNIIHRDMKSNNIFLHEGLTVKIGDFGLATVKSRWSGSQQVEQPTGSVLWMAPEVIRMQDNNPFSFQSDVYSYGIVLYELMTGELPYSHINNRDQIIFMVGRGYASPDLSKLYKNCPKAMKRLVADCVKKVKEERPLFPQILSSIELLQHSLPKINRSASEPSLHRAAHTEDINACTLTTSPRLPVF

[34] = Tmax in human at 10 mg, po administered as single dose; type: ADME, organism-based; details: in vivo; method in brief: as §3
[35] = target: 3',5'-cyclic-AMP phosphodiesterase 4C (Homo sapiens, UniProt Q08493); experiment: Inhibition of human PDE4C1 expressed in sf9 cells
3',5'-cyclic-AMP phosphodiesterase 4C, sequence (Q08493 whole entry): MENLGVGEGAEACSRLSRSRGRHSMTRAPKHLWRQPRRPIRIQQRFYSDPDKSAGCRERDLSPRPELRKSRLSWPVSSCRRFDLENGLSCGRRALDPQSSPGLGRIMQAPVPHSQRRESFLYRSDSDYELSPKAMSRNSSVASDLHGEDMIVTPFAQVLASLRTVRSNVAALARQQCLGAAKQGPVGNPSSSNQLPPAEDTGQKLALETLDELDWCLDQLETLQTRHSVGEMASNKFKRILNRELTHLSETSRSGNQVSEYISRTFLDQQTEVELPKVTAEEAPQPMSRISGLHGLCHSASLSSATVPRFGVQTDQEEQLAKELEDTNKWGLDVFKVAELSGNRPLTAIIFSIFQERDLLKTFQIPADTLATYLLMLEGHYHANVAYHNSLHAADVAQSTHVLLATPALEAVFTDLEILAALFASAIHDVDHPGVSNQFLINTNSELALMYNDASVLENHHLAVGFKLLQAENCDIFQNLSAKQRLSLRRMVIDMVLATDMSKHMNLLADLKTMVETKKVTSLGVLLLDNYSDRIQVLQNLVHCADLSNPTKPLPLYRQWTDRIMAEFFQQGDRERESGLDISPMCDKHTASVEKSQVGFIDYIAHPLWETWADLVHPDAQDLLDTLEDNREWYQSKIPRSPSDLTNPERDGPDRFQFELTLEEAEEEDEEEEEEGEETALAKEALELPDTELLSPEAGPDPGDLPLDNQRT

[36] = Cmax in fasting human at 10 mg, po administered as single dose; type: ADME, organism-based; design: dose 10 mg, route oral; details: in vivo; method in brief: as §2
[37] = AUC (0 to t) in human at 10 mg, po administered as single dose; type: ADME, organism-based; details: in vivo; method in brief: as §2
[38] = AUC (0 to infinity) in human at 10 mg, po administered as single dose; type: ADME, organism-based; design: dose 10 mg, time infinity, route oral; details: in vivo; method in brief: as §2
[39] = Half life in human at 20 mg, po administered as single dose; type: ADME, organism-based; details: in vivo; method in brief: as §1
[40] = Cmax in human at 30 mg, po administered as single dose; type: ADME, organism-based; design: dose 30 mg, route oral; details: in vivo; method in brief: as §1
[41] = tested on: Cynomolgus monkey; experiment: In vivo inhibition of P38 MAPKalpha in cynomolgus monkey assessed as decrease in TNFalpha level in LPS-stimulated whole blood at 12 mg/kg, po pretreated followed by LPS addition measured after 1 day relative to control; type: functional; details: Macaca fascicularis
Method in brief: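 Cynomolgus monkeys were dosed orally, then whole blood was stimulated ex vivo with LPS. TNFα release was compared with vehicle-dosed animals.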

[42] = AUC (0 to infinity) in fed human at 10 mg, po administered as single dose; type: ADME, organism-based; design: dose 10 mg, route oral, time infinity; details: in vivo; method in brief: as §2
[43] = AUC (0 to t) in fed human at 10 mg, po administered as single dose; type: ADME, organism-based; details: in vivo; method in brief: as §2
[44] = target: T1, 3',5'-cyclic-AMP phosphodiesterase 4D (Homo sapiens, UniProt Q08499); experiment: Inhibition of human PDE4D3 expressed in sf9 cells
T1 sequence (Q08499 whole entry): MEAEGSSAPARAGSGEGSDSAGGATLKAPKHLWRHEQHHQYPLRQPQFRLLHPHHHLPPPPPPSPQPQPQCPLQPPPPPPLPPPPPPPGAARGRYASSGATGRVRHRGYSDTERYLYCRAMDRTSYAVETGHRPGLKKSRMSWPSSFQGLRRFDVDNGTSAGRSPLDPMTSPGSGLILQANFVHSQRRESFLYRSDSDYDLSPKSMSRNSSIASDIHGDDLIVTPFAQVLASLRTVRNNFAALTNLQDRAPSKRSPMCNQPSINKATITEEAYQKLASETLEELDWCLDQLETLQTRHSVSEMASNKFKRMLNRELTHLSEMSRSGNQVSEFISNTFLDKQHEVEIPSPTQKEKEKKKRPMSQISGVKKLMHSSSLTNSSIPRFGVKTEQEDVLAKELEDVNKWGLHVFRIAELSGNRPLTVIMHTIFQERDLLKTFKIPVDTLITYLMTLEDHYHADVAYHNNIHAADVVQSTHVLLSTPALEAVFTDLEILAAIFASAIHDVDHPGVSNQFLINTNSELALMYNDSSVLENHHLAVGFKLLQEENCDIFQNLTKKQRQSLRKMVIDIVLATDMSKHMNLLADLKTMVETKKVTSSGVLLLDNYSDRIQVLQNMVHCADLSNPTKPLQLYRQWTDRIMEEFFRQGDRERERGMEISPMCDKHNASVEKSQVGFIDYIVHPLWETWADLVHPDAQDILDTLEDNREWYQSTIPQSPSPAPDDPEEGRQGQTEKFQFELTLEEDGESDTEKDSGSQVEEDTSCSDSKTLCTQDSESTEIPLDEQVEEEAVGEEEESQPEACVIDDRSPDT

[45] = target: T1, 3',5'-cyclic-AMP phosphodiesterase 4D; experiment: Inhibition of human PDE4D2 expressed in sf9 cells

CC(=O)Nc1cc(-c2c(-c3ccc(F)cc3)nc([S+](C)[O-])n2C)ccn1 (centres undefined)
half-life [1]: 2.8 h | pIC50 [2]: 5.54 | pIC50 [3]: 6.40 to 6.70 | AUC(0-t) [4]: 1.99 µM·h | Tmax [5]: 2.9 h | AUC(0-t) [6]: 3.4 µM·h | pIC50 [7]: 6.15 | Tmax [8]: 3.3 h | AUC(0-inf) [9]: 3.58 µM·h | half-life [10]: 3.4 h | AUC(0-inf) [11]: 0.82 µM·h | pIC50 [12]: 5.72 | inhibition [13]: inactive | half-life [14]: 2.7 h | Tmax [15]: 1.5 h | AUC(0-inf) [16]: 2.24 µM·h | half-life [17]: 2.8 h | Cmax [18]: 200 nM | Activity [19]: Non-Toxic | fraction unbound [20]: 0.5 | inhibition [21]: 35% | Tmax [22]: 3.7 h | half-life [23]: 3.2 h | Cmax [24]: 140 nM | AUC(0-t) [25]: 2.65 µM·h | inhibition [26]: 51% | Cmax [27]: 590 nM | inhibition [28]: inactive | Tmax [29]: 2.3 h | AUC(0-inf) [30]: 3.05 µM·h | Cmax [31]: 310 to 314 nM | AUC(0-t) [32]: 0.73 µM·h | inhibition [33]: 36% | Tmax [34]: 2.2 h | pIC50 [35]: 5.19 | Cmax [36]: 140 nM | AUC(0-t) [37]: 0.95 µM·h | AUC(0-inf) [38]: 1.04 µM·h | half-life [39]: 3.3 h | Cmax [40]: 420 nM | inhibition in vivo at 12 mg/kg [41]: 50% | AUC(0-inf) [42]: 0.88 µM·h | AUC(0-t) [43]: 0.79 µM·h | pIC50 [44]: 6.10 | pIC50 [45]: 5.96

Cn1c([S+](C)[O-])nc(-c2ccc(F)cc2)c1-c1ccnc(N)c1 (centres undefined)
half-life [1]: 10.7 h | pIC50 [2]: 5.00 | pIC50 [3]: 5.70 | AUC(0-t) [4]: 6.38 µM·h | Tmax [5]: 5 h | AUC(0-t) [6]: 8.73 µM·h | pIC50 [7]: 6.15 | Tmax [8]: 6 h | AUC(0-inf) [9]: 9.4 µM·h | half-life [10]: 11.3 h | AUC(0-inf) [11]: 3.29 µM·h | pIC50 [12]: 5.46 | inhibition [13]: inactive | half-life [14]: 9.5 h | Tmax [15]: 5 h | AUC(0-inf) [16]: 7.17 µM·h | half-life [17]: 11.3 h | Cmax [18]: 190 nM | Activity [19]: Non-Toxic | fraction unbound [20]: 0.5 | inhibition [21]: inactive | Tmax [22]: 6.7 h | half-life [23]: 9 h | Cmax [24]: 140 nM | AUC(0-t) [25]: 7.37 µM·h | inhibition [26]: inactive | Cmax [27]: 600 nM | inhibition [28]: inactive | Tmax [29]: 6 h | AUC(0-inf) [30]: 8.55 µM·h | Cmax [31]: 360 nM | AUC(0-t) [32]: 2.82 µM·h | inhibition [33]: inactive | Tmax [34]: 4.7 h | pIC50 [35]: < 5.00 | Cmax [36]: 150 nM | AUC(0-t) [37]: 2.95 µM·h | AUC(0-inf) [38]: 3.43 µM·h | half-life [39]: 10.9 h | Cmax [40]: 420 nM | AUC(0-inf) [42]: 3.07 µM·h | AUC(0-t) [43]: 2.6 µM·h | pIC50 [44]: 6.15 | pIC50 [45]: 5.62
